Results from ChEMBL document CHEMBL1127451, “Benzoselenazolinone derivatives designed to be glutathione peroxidase mimetics feature inhibition of cyclooxygenase/5-lipoxygenase pathways and anti-inflammatory activity” (1994).

Experiments:
[1] = Inhibition of spontaneous lipid peroxidation at 10e-5 M in rat brain homogenate
[2] = In vitro glutathione peroxidase activity at 2*10e-7M using hydrogen peroxide, activity given in percentage of ebselen''s activity; assay type: functional
[3] = Inhibition of [Fe(2+)]/ascorbate-induced lipid peroxidation at 10e-5 M in rat brain homogenate
[4] = In vitro glutathione peroxidase activity at 2*10e-7M using tert-butyl hydroperoxide, activity given in percentage of ebselen''s activity; assay type: functional
[5] = tested on: Rattus norvegicus; test: Tested for acute anti-inflammatory activity of carrageenan-induced foot edema in rats at dose of 3 mg/kg at time interval- 3h; assay type: functional
In short: (§1)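 Fasted Wistar rats (200–240 g), six per group, receive drug orally in 2% gelatin. One hour later, 0.1 mL 2% carrageenan in 9% NaCl is injected subplantar into the hind paw. Paw volume is measured by water plethysmometry at injection and at 0.5, 1, 2, 3 and 4 h. Results are percent inhibition of swelling versus vehicle-treated rats.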

[6] = tested on: Rattus norvegicus; test: Tested for acute anti-inflammatory activity of the antirat serum-induced edema in rats at dose of 30 mg/kg at time interval- 4 hr; assay type: functional
In short: as §1, with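 “rabbit antirat serum” for “2% carrageenan in 9% NaCl”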

[7] = tested on: Rattus norvegicus; test: Tested for acute anti-inflammatory activity of the antirat serum-induced edema in rats at dose of 30 mg/kg at time interval- 0.5 hr; assay type: functional
In short: as §1, with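 “rabbit antirat serum” for “2% carrageenan in 9% NaCl”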

[8] = tested on: Rattus norvegicus; test: Tested for acute anti-inflammatory activity of the antirat serum-induced edema in rats at dose of 100 mg/kg at time interval- 2 hr; assay type: functional
In short: as §1, with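 “rabbit antirat serum” for “2% carrageenan in 9% NaCl”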

[9] = tested on: Rattus norvegicus; test: Tested for acute anti-inflammatory activity of carrageenan-induced foot edema in rats at dose of 3 mg/kg at time interval- 4 hr; assay type: functional
In short: as §1

[10] = tested on: Rattus norvegicus; test: Tested for acute anti-inflammatory activity of carrageenan-induced foot edema in rats at dose of 100 mg/kg at time interval- 1 hr; assay type: functional
In short: as §1

[11] = tested on: Rattus norvegicus; test: Tested for acute anti-inflammatory activity of the antirat serum-induced edema in rats at dose of 3 mg/kg at time interval- 1 hr; assay type: functional
In short: as §1, with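 “rabbit antirat serum” for “2% carrageenan in 9% NaCl”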

[12] = tested on: Rattus norvegicus; test: Tested for acute anti-inflammatory activity of carrageenan-induced foot edema in rats at dose of 30 mg/kg at time interval- 4 hr; assay type: functional
In short: as §1

[13] = tested on: Rattus norvegicus; test: Tested for acute anti-inflammatory activity of the antirat serum-induced edema in rats at dose of 30 mg/kg at time interval- 1 hr; assay type: functional
In short: as §1, with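 “rabbit antirat serum” for “2% carrageenan in 9% NaCl”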

[14] = tested on: Rattus norvegicus; test: Tested for acute anti-inflammatory activity of carrageenan-induced foot edema in rats at dose of 100 mg/kg at time interval- 3h; assay type: functional
In short: as §1

[15] = tested on: Rattus norvegicus; test: Tested for acute anti-inflammatory activity of the antirat serum-induced edema in rats at dose of 3 mg/kg at time interval- 3h; assay type: functional
In short: as §1, with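 “rabbit antirat serum” for “2% carrageenan in 9% NaCl”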

[16] = tested on: Rattus norvegicus; test: Tested for acute anti-inflammatory activity of carrageenan-induced foot edema in rats at dose of 30 mg/kg at time interval- 1 hr; assay type: functional
In short: as §1

[17] = tested on: Rattus norvegicus; test: Tested for acute anti-inflammatory activity of carrageenan-induced foot edema in rats at dose of 3 mg/kg at time interval- 2 hr; assay type: functional
In short: as §1

[18] = tested on: Rattus norvegicus; test: Tested for acute anti-inflammatory activity of the antirat serum-induced edema in rats at dose of 100 mg/kg at time interval- 3h; assay type: functional
In short: as §1, with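 “rabbit antirat serum” for “2% carrageenan in 9% NaCl”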

[19] = tested on: Rattus norvegicus; test: Tested for acute anti-inflammatory activity of carrageenan-induced foot edema in rats at dose of 30 mg/kg at time interval- 3h; assay type: functional
In short: as §1

[20] = tested on: Rattus norvegicus; test: Tested for acute anti-inflammatory activity of carrageenan-induced foot edema in rats at dose of 100 mg/kg at time interval- 2 hr; assay type: functional
In short: as §1

[21] = tested on: Rattus norvegicus; test: Tested for acute anti-inflammatory activity of the antirat serum-induced edema in rats at dose of 100 mg/kg at time interval- 4 hr; assay type: functional
In short: as §1, with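 “rabbit antirat serum” for “2% carrageenan in 9% NaCl”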

[22] = tested on: Rattus norvegicus; test: Tested for acute anti-inflammatory activity of the antirat serum-induced edema in rats at dose of 30 mg/kg at time interval- 2 hr; assay type: functional
In short: as §1, with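 “rabbit antirat serum” for “2% carrageenan in 9% NaCl”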

[23] = tested on: Rattus norvegicus; test: Tested for acute anti-inflammatory activity of carrageenan-induced foot edema in rats at dose of 100 mg/kg at time interval- 0.5 hr; assay type: functional
In short: as §1

[24] = tested on: Rattus norvegicus; test: Tested for acute anti-inflammatory activity of carrageenan-induced foot edema in rats at dose of 3 mg/kg at time interval- 1 hr; assay type: functional
In short: as §1

[25] = tested on: Rattus norvegicus; test: Tested for acute anti-inflammatory activity of the antirat serum-induced edema in rats at dose of 3 mg/kg at time interval- 4 hr; assay type: functional
In short: as §1, with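 “rabbit antirat serum” for “2% carrageenan in 9% NaCl”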

[26] = tested on: Rattus norvegicus; test: Tested for acute anti-inflammatory activity of the antirat serum-induced edema in rats at dose of 30 mg/kg at time interval- 3h; assay type: functional
In short: as §1, with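 “rabbit antirat serum” for “2% carrageenan in 9% NaCl”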

[27] = tested on: Rattus norvegicus; test: Tested for acute anti-inflammatory activity of the antirat serum-induced edema in rats at dose of 100 mg/kg at time interval- 1 hr; assay type: functional
In short: as §1, with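 “rabbit antirat serum” for “2% carrageenan in 9% NaCl”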

[28] = tested on: Rattus norvegicus; test: Tested for acute anti-inflammatory activity of the antirat serum-induced edema in rats at dose of 3 mg/kg at time interval- 0.5 hr; assay type: functional
In short: as §1, with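 “rabbit antirat serum” for “2% carrageenan in 9% NaCl”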

[29] = tested on: Rattus norvegicus; test: Tested for acute anti-inflammatory activity of the antirat serum-induced edema in rats at dose of 100 mg/kg at time interval- 0.5 hr; assay type: functional
In short: as §1, with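 “rabbit antirat serum” for “2% carrageenan in 9% NaCl”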

[30] = tested on: Rattus norvegicus; test: Tested for acute anti-inflammatory activity of carrageenan-induced foot edema in rats at dose of 30 mg/kg at time interval- 2 hr; assay type: functional
In short: as §1

[31] = tested on: Rattus norvegicus; test: Tested for acute anti-inflammatory activity of carrageenan-induced foot edema in rats at dose of 3 mg/kg at time interval- 0.5 hr; assay type: functional
In short: as §1

[32] = tested on: Rattus norvegicus; test: Tested for acute anti-inflammatory activity of the antirat serum-induced edema in rats at dose of 3 mg/kg at time interval- 2 hr; assay type: functional
In short: as §1, with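 “rabbit antirat serum” for “2% carrageenan in 9% NaCl”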

[33] = tested on: Rattus norvegicus; test: Tested for acute anti-inflammatory activity of carrageenan-induced foot edema in rats at dose of 30 mg/kg at time interval- 0.5 hr; assay type: functional
In short: as §1

[34] = tested on: Rattus norvegicus; test: Tested for acute anti-inflammatory activity of carrageenan-induced foot edema in rats at dose of 100 mg/kg at time interval- 4 hr; assay type: functional
In short: as §1

## CCCC(=O)c1ccc2c(c1)[se]c(=O)n2C
[1]
  inhibition: 2%
[2]
  GSH-Px activity: 0
[3]
  inhibition: -3%
[4]
  GSH-Px activity: 0

## CC(=O)c1ccc2[nH]c(=O)[se]c2c1
[1]
  inhibition: 1%
[2]
  GSH-Px activity: 0
[3]
  inhibition: 6%
[4]
  GSH-Px activity: 12

## Cn1c(=O)[se]c2cc(C(=O)c3ccc(Cl)cc3)ccc21
[1]
  inhibition: -3%
[2]
  GSH-Px activity: 0
[3]
  inhibition: 2%
[4]
  GSH-Px activity: 0

## CC(C)(Sc1cc(C(C)(C)C)c(O)c(C(C)(C)C)c1)Sc1cc(C(C)(C)C)c(O)c(C(C)(C)C)c1
[4]
  GSH-Px activity: 0

## Nc1ccc(C(=O)c2ccc(Cl)cc2)cc1[Se][Se]c1cc(C(=O)c2ccc(Cl)cc2)ccc1N
[1]
  inhibition: 100%
[2]
  GSH-Px activity: 116
[3]
  inhibition: 100%
[4]
  GSH-Px activity: 279

## O=c1c2ccccc2[se]n1-c1ccccc1 [EBSELEN]
[5]
  inhibition in vivo at 3 mg/kg: 21.4%
[6]
  inhibition in vivo at 30 mg/kg: 7.9%
[7]
  inhibition in vivo at 30 mg/kg: -19.6%
[8]
  inhibition in vivo at 100 mg/kg: 22%
[9]
  inhibition in vivo at 3 mg/kg: 13.5%
[10]
  inhibition in vivo at 100 mg/kg: 26.9%
[11]
  inhibition in vivo at 3 mg/kg: 2.3%
[12]
  inhibition in vivo at 30 mg/kg: -7.5%
[13]
  inhibition in vivo at 30 mg/kg: -3.8%
[14]
  inhibition in vivo at 100 mg/kg: 13.7%
[15]
  inhibition in vivo at 3 mg/kg: -6.6%
[16]
  inhibition in vivo at 30 mg/kg: 47.5%
[17]
  inhibition in vivo at 3 mg/kg: 30.3%
[18]
  inhibition in vivo at 100 mg/kg: 16.7%
[2]
  GSH-Px activity: 100
[19]
  inhibition in vivo at 30 mg/kg: -4.1%
[20]
  inhibition in vivo at 100 mg/kg: 18.4%
[21]
  inhibition in vivo at 100 mg/kg: 16.3%
[22]
  inhibition in vivo at 30 mg/kg: 8.2%
[23]
  inhibition in vivo at 100 mg/kg: -93.6%
[24]
  inhibition in vivo at 3 mg/kg: 29.1%
[25]
  inhibition in vivo at 3 mg/kg: -2.6%
[26]
  inhibition in vivo at 30 mg/kg: 3.7%
[27]
  inhibition in vivo at 100 mg/kg: 15.9%
[28]
  inhibition in vivo at 3 mg/kg: -9.8%
[29]
  inhibition in vivo at 100 mg/kg: 4.9%
[30]
  inhibition in vivo at 30 mg/kg: 10.2%
[31]
  inhibition in vivo at 3 mg/kg: -63.5%
[32]
  inhibition in vivo at 3 mg/kg: -1.1%
[33]
  inhibition in vivo at 30 mg/kg: -54%
[34]
  inhibition in vivo at 100 mg/kg: 0.6%
[4]
  GSH-Px activity: 100

## Cn1c(=O)[se]c2cc(C(=O)c3cccnc3)ccc21
[1]
  inhibition: 4%
[2]
  GSH-Px activity: 0
[3]
  inhibition: 1%
[4]
  GSH-Px activity: 0

## O=c1[nH]c2ccc(C(O)c3ccccc3)cc2[se]1 (stereo not drawn)
[1]
  inhibition: -1%
[2]
  GSH-Px activity: 0
[3]
  inhibition: -1%
[4]
  GSH-Px activity: 10

## O=c1[nH]c2ccc(Cc3ccccc3)cc2[se]1
[1]
  inhibition: -6%
[2]
  GSH-Px activity: 0.7
[3]
  inhibition: -7%
[4]
  GSH-Px activity: -1

## CC(=O)c1ccc(N)c([Se][Se]c2cc(C(C)=O)ccc2N)c1
[1]
  inhibition: 100%
[2]
  GSH-Px activity: 247
[3]
  inhibition: 99%
[4]
  GSH-Px activity: 238

## Nc1ccc(Cc2ccccc2)cc1[Se][Se]c1cc(Cc2ccccc2)ccc1N
[1]
  inhibition: 91%
[2]
  GSH-Px activity: 227
[3]
  inhibition: 97%
[4]
  GSH-Px activity: 242

## CCCC(=O)c1ccc2[nH]c(=O)[se]c2c1
[1]
  inhibition: -3%
[2]
  GSH-Px activity: 0
[3]
  inhibition: -2%
[4]
  GSH-Px activity: 0
